From ChEMBL document CHEMBL1153823, “Design, synthesis, and biological evaluation of new 5-HT4 receptor agonists: application as amyloid cascade modulators and potential therapeutic utility in Alzheimer's disease” (J Med Chem, 2009)
The source made the active and inactive calls. The rule behind the calls is not given here.

Tested on: not listed separately
Test: Inhibition of amyloid beta (25-35) polymerization assessed as inhibition of fibril formation at 10 uM by UV-visible measurement
Method in brief: (§1)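 Aβ25-35 (100 µM final) with agonist (10 µM final, added in MeOH) in 10 mM phosphate buffer pH 7.2, prepared at 4 °C. UV-visible spectra 190–600 nm at 15 °C read after 6 h; agonist-alone spectra subtracted, Aβ-alone control run in parallel. At least three independent measurements. IC50 obtained by least-squares sigmoidal fit, for agonists at least as active as curcumin.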

Point of comparison: `COc1cc(/C=C/C(=O)CC(=O)/C=C/c2ccc(O)c(OC)c2)ccc1O` [CURCUMIN], inhibition 45%. Against it:
- COc1cc(N)c(Cl)cc1C(=O)OCCN1CCC(NC(=O)CCCNCCCc2ccc(CCCNCCCC(=O)NC3CCN(CCOC(=O)c4cc(Cl)c(N)cc4OC)CC3)cc2)CC1 — higher, 49%

Biological target: T1, 5-hydroxytryptamine receptor 4 (Homo sapiens, UniProt Q13639)
Test: Displacement of [3H]GR-113808 from human 5HT4 isoform E receptor expressed in rat C6 cells at 10 nM by liquid scintillation counting
Format: cell-based

T1 sequence (Q13639 whole entry, canonical isoform): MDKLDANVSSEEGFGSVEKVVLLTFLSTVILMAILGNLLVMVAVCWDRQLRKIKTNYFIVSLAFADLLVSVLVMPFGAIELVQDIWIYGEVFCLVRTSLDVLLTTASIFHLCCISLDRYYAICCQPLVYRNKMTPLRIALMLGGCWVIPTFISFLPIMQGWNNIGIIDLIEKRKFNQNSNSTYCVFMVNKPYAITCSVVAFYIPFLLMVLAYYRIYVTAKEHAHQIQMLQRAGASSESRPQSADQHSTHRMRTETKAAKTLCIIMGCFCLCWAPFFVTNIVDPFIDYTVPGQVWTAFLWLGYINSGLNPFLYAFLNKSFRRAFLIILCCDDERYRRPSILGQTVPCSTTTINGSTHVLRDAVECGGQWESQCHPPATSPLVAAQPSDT

Point of comparison: `COc1cc(N)c(Cl)cc1C(=O)OCCN1CCC(NC(=O)CCCc2ccccc2)CC1`, Activity 20%. Against it:
- COc1cc(N)c(Cl)cc1C(=O)OCCN1CCC(CNC(=O)Cc2ccccc2Cl)CC1 — higher, > 50%
- COc1cc(N)c(Cl)cc1C(=O)OCCN1CCC(NC(=O)Cc2ccccc2Cl)CC1 — lower, 10%
- COc1cc(N)c(Cl)cc1C(=O)OCCN1CCC(CNC(=O)CCC2CCCCC2)CC1 — lower, 10%
- COc1cc(N)c(Cl)cc1C(=O)OCCN1CCC(CNC(=O)CCCNS(=O)(=O)c2ccc(-c3ccccc3)cc2)CC1 — lower, 10%
- COc1cc(N)c(Cl)cc1C(=O)OCCN1CCC(CNC(=O)CC(C)(C)C)CC1 — lower, 10%
- COc1cc(N)c(Cl)cc1C(=O)OCCN1CCC(NC(=O)CCc2cccs2)CC1 — lower, 10%
- COc1cc(N)c(Cl)cc1C(=O)OCCN1CCC(NC(=O)c2cccs2)CC1 — the same, 20%
- CCCC(=O)NC1CCN(CCOC(=O)c2cc(Cl)c(N)cc2OC)CC1 — lower, 0%
- COc1cc(N)c(Cl)cc1C(=O)OCCN1CCC(CNC(=O)CCCCc2ccccc2)CC1 — lower, 10%
- COc1cc(N)c(Cl)cc1C(=O)OCCN1CCC(CNC(=O)CCc2cccs2)CC1 — higher, 30%
- COc1cc(N)c(Cl)cc1C(=O)OCCN1CCCCC1 — higher, 40%
- CCCC(=O)NCC1CCN(CCOC(=O)c2cc(Cl)c(N)cc2OC)CC1 — the same, 20%
- COc1cc(N)c(Cl)cc1C(=O)OCCN1CCC(NC(=O)CCCNS(=O)(=O)c2ccc(C)cc2)CC1 — lower, 10%
- COc1cc(N)c(Cl)cc1C(=O)OCCN1CCC(NC(=O)CSc2ccccc2)CC1 — the same, 20%
- COc1cc(N)c(Cl)cc1C(=O)OCCN1CCC(NC(=O)CC(C)C)CC1 — lower, < 10%
- COc1cc(N)c(Cl)cc1C(=O)OCCN1CCC(CNC(=O)Cc2ccc([N+](=O)[O-])cc2)CC1 — higher, 40%
- COc1ccc(OC)c(/C=C/C(=O)NCC2CCN(CCOC(=O)c3cc(Cl)c(N)cc3OC)CC2)c1 — the same, 20%
- COc1cc(N)c(Cl)cc1C(=O)OCCN1CCC(NC(=O)c2ccsc2)CC1 — lower, 10%
- COc1ccc(OC)c(CC(=O)NCC2CCN(CCOC(=O)c3cc(Cl)c(N)cc3OC)CC2)c1 — higher, 40%
- COc1cc(N)c(Cl)cc1C(=O)OCCN1CCC(NC(=O)CCCNCCCc2ccc(CCCNCCCC(=O)NC3CCN(CCOC(=O)c4cc(Cl)c(N)cc4OC)CC3)cc2)CC1 — lower, 10%

Biological target: T1, 5-hydroxytryptamine receptor 4
Test: Agonist activity at human 5HT4 isoform E receptor expressed in rat C6 cells assessed as cAMP accumulation by radio-immunoassay relative to 5HT
Format: functional, cell-based
Method in brief: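 C6 glial cells stably transfected with h5-HT4(e)R, grown to confluence, serum-free 4 h, then preincubated 15 min in serum-free medium with 5 mM theophylline and 10 µM pargyline.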

Point of comparison: `COc1cc(N)c(Cl)cc1C(=O)OCCN1CCC(NC(=O)CCCNCCCc2ccc(CCCNCCCC(=O)NC3CCN(CCOC(=O)c4cc(Cl)c(N)cc4OC)CC3)cc2)CC1`, EC50 9 nM. Against it:
- COc1cc(N)c(Cl)cc1C(=O)OCCN1CCC(NC(=O)Cc2ccccc2Cl)CC1 — 2-fold higher, 18 nM

Biological target: T1, 5-hydroxytryptamine receptor 4
Test: Displacement of [3H]GR-113808 from human 5HT4 isoform E receptor expressed in rat C6 cells by liquid scintillation counting
Format: cell-based

Point of comparison: `COc1cc(N)c(Cl)cc1C(=O)OCCN1CCC(NC(=O)Cc2ccccc2Cl)CC1`, Ki 5 nM. Against it:
- COc1cc(N)c(Cl)cc1C(=O)OCCN1CCC(NC(=O)CCCNCCCc2ccc(CCCNCCCC(=O)NC3CCN(CCOC(=O)c4cc(Cl)c(N)cc4OC)CC3)cc2)CC1 — 2.8-fold higher, 14 nM

Biological target: T1, 5-hydroxytryptamine receptor 4
Test: Agonist activity at human 5HT4 isoform E receptor expressed in rat C6 cells assessed as cAMP accumulation at 10 nM by radio-immunoassay relative to 5HT
Format: functional, cell-based
Method in brief: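 C6 glial cells stably transfected with h5-HT4(e)R, grown to confluence, serum-free 4 h, then preincubated 15 min in serum-free medium with 5 mM theophylline and 10 µM pargyline. […] Stopped with ice-cold perchloric acid; cAMP by radioimmunoassay; response normalized to 5-HT maximum.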

Point of comparison: `COc1cc(N)c(Cl)cc1C(=O)OCCN1CCC(CNC(=O)Cc2ccccc2Cl)CC1`, Emax 20%. Against it:
- COc1cc(N)c(Cl)cc1C(=O)OCCN1CCC(NC(=O)Cc2ccccc2Cl)CC1 — higher, > 50%
- COc1cc(N)c(Cl)cc1C(=O)OCCN1CCC(CNC(=O)CCC2CCCCC2)CC1 — higher, > 50%
- COc1cc(N)c(Cl)cc1C(=O)OCCN1CCC(CNC(=O)CCCNS(=O)(=O)c2ccc(-c3ccccc3)cc2)CC1 — lower, < 10%
- COc1cc(N)c(Cl)cc1C(=O)OCCN1CCC(CNC(=O)CC(C)(C)C)CC1 — lower, 10%
- COc1cc(N)c(Cl)cc1C(=O)OCCN1CCC(NC(=O)CCc2cccs2)CC1 — lower, 10%
- COc1cc(N)c(Cl)cc1C(=O)OCCN1CCC(NC(=O)c2cccs2)CC1 — lower, < 10%
- COc1cc(N)c(Cl)cc1C(=O)OCCN1CCC(CNC(=O)CCCCc2ccccc2)CC1 — lower, 10%
- COc1cc(N)c(Cl)cc1C(=O)OCCN1CCC(CNC(=O)CCc2cccs2)CC1 — higher, 30%
- COc1cc(N)c(Cl)cc1C(=O)OCCN1CCCCC1 — higher, 45%
- CCCC(=O)NCC1CCN(CCOC(=O)c2cc(Cl)c(N)cc2OC)CC1 — lower, < 10%
- COc1cc(N)c(Cl)cc1C(=O)OCCN1CCC(NC(=O)CCCNS(=O)(=O)c2ccc(C)cc2)CC1 — lower, 10%
- COc1cc(N)c(Cl)cc1C(=O)OCCN1CCC(NC(=O)CSc2ccccc2)CC1 — lower, < 10%
- COc1cc(N)c(Cl)cc1C(=O)OCCN1CCC(NC(=O)CC(C)C)CC1 — lower, 10%
- COc1cc(N)c(Cl)cc1C(=O)OCCN1CCC(CNC(=O)Cc2ccc([N+](=O)[O-])cc2)CC1 — higher, > 50%
- COc1cc(N)c(Cl)cc1C(=O)OCCN1CCC(NC(=O)c2ccsc2)CC1 — the same, 20%
- COc1ccc(OC)c(CC(=O)NCC2CCN(CCOC(=O)c3cc(Cl)c(N)cc3OC)CC2)c1 — lower, 10%
- COc1cc(N)c(Cl)cc1C(=O)OCCN1CCC(NC(=O)CCCc2ccccc2)CC1 — the same, 20%
- COc1cc(N)c(Cl)cc1C(=O)OCCN1CCC(NC(=O)CCCNCCCc2ccc(CCCNCCCC(=O)NC3CCN(CCOC(=O)c4cc(Cl)c(N)cc4OC)CC3)cc2)CC1 — higher, > 50%

Tested on: Mus musculus
Test: Increase in sAPPalpha levels in C57BL/6J mouse brain cortex at 5 mg/kg, sc after 90 mins by Western blot
Format: functional, organism-based
Parameters: dose 5 mg/kg
Method in brief: (§2)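 Male C57BL/6j mice, 8 weeks, 23–27 g, 7–9 per group, single subcutaneous dose 5 mg/kg in 0.9% NaCl (saline controls 5 mL/kg). Killed 90 min later. Hippocampus and cortex sonicated in Tris/NaCl with protease inhibitors, spun 100000g 45 min. sAPPα immunoblot, normalized to β-actin densitometry, expressed as % of saline controls. One-way ANOVA with PLSD.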

For `COc1cc(N)c(Cl)cc1C(=O)OCCN1CCC(NC(=O)CCCNCCCc2ccc(CCCNCCCC(=O)NC3CCN(CCOC(=O)c4cc(Cl)c(N)cc4OC)CC3)cc2)CC1`, the Activity was “Active”.

Tested on: not listed separately
Test: Inhibition of amyloid beta (25-35) polymerization assessed as inhibition of fibril formation by UV-visible measurement
Method in brief: as §1

Point of comparison: `COc1cc(N)c(Cl)cc1C(=O)OCCN1CCC(NC(=O)CCCNCCCc2ccc(CCCNCCCC(=O)NC3CCN(CCOC(=O)c4cc(Cl)c(N)cc4OC)CC3)cc2)CC1`, IC50 9000 nM. Against it:
- COc1cc(/C=C/C(=O)CC(=O)/C=C/c2ccc(O)c(OC)c2)ccc1O [CURCUMIN] — within 1.5-fold, 10000 nM

Tested on: Mus musculus
Test: Increase in sAPPalpha levels in C57BL/6J mouse brain hippocampus at 5 mg/kg, sc after 90 mins by Western blot
Format: functional, organism-based
Parameters: dose 5 mg/kg
Method in brief: as §2

In the case of `COc1cc(N)c(Cl)cc1C(=O)OCCN1CCC(NC(=O)CCCNCCCc2ccc(CCCNCCCC(=O)NC3CCN(CCOC(=O)c4cc(Cl)c(N)cc4OC)CC3)cc2)CC1`, the Activity is reported as “Active”.
